pIC50: −log10 of the molar value. One block for each molecule: values may come before it. Activity calls are given as the source filed them. The rule behind the calls is not given here.
Columns and labels:
[1] = target: Human immunodeficiency virus type 1 reverse transcriptase (Human immunodeficiency virus 1, UniProt Q72547); test: Inhibition of wild type HIV1 reverse transcriptase assessed as inhibition of DNA primer extension using [8-3H(N)]-dATP by scintillation proximity assay
In short: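 Biotinylated PPT80 DNA template annealed to DNA PPT primer (50 nM hybrid), preincubated 5 min at 37 °C with inhibitor in 50 mM Tris pH 7.8, 50 mM NaCl, 6 mM MgCl2, 4 μM dCTP/dGTP/dTTP, 0.5 μM [8-3H]-dATP. Purified RT added and reaction run 5 min. Quenched with EDTA plus streptavidin SPA beads. Beads counted after ~8 h settling. Ten-point 3-fold dilutions from 100 μM to 10 nM, DMSO ≤5%. Activity taken relative to uninhibited controls. IC50 from variable-slope sigmoidal fit; triplicate determinations.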

[2] = target: Human immunodeficiency virus type 1 reverse transcriptase (Human immunodeficiency virus 1, UniProt Q72547, K65R); test: Inhibition of wild type HIV1 reverse transcriptase K65R mutant assessed as inhibition of DNA primer extension using [8-3H(N)]-dATP by scintillation proximity assay
In short: (§1)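 50 nM biotinylated PPT80 template/PPT primer and inhibitor (10-step 3-fold series, 100 μM–10 nM final, DMSO ≤5%) were preincubated 5 min at 37 °C. Buffer: 50 mM Tris pH 7.8, 50 mM NaCl, 6 mM MgCl2, 4 μM dCTP/dGTP/dTTP, 0.5 μM [3H]dATP. RT started the 5-min reaction, stopped with EDTA/streptavidin SPA beads. Counts were normalized to uninhibited controls; IC50 from variable-slope sigmoid fit.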

[3] = test system: Human immunodeficiency virus type 1 reverse transcriptase (Human immunodeficiency virus 1), Q72547 [M184V]; test: Inhibition of wild type HIV1 reverse transcriptase M184V mutant assessed as inhibition of DNA primer extension using [8-3H(N)]-dATP by scintillation proximity assay relative to wild type
[4] = test system: Human immunodeficiency virus type 1 reverse transcriptase (Human immunodeficiency virus 1), Q72547 [K65R]; test: Inhibition of wild type HIV1 reverse transcriptase K65R mutant assessed as inhibition of DNA primer extension using [8-3H(N)]-dATP by scintillation proximity assay relative to wild type
[5] = target: T1, Farnesyl pyrophosphate synthase (Homo sapiens) (UniProt P14324); test: Inhibition of human FPPS at 10 uM
T1 sequence (whole entry): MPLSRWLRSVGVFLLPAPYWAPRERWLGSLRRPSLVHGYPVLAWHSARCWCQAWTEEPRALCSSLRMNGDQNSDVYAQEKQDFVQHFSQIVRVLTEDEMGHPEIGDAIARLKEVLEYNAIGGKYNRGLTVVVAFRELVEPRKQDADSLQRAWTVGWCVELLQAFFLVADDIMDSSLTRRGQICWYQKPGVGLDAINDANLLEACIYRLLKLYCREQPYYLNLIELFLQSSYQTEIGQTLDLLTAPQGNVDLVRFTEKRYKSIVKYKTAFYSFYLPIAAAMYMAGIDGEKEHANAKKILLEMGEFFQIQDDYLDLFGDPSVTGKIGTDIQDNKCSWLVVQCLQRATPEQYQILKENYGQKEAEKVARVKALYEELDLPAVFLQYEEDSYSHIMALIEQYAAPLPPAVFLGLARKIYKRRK

[6] = target: Human immunodeficiency virus type 1 reverse transcriptase (Human immunodeficiency virus 1, UniProt Q72547, M184V); test: Inhibition of wild type HIV1 reverse transcriptase M184V mutant assessed as inhibition of DNA primer extension using [8-3H(N)]-dATP by scintillation proximity assay; in short: as §1
[7] = target: T2, Geranylgeranyl pyrophosphate synthase (Homo sapiens) (UniProt O95749); test: Inhibition of human GGPPS at 10 uM
T2 sequence (whole entry): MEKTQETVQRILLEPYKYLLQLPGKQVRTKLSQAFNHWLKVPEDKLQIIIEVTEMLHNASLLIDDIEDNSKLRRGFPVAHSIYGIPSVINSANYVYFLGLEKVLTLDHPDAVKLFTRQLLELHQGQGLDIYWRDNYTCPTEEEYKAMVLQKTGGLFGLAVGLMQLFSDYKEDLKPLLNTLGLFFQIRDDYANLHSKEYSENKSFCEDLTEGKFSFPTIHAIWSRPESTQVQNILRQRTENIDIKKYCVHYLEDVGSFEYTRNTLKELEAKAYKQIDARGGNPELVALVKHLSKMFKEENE

[8] = target: T2, Geranylgeranyl pyrophosphate synthase (Homo sapiens); test: Inhibition of human GGPPS at 50 uM
[9] = target: T1, Farnesyl pyrophosphate synthase (Homo sapiens); test: Inhibition of human FPPS at 50 uM

SMILES: COc1cccc(-c2cnc3ncnc(NCC(P(=O)(O)O)P(=O)(O)O)c3c2)c1
pIC50 [1]: 4.70

SMILES: CSc1ccc2c(NC(P(=O)(O)O)P(=O)(O)O)ncnc2n1
pIC50 [1]: < 4.30

SMILES: O=P(O)(O)C(Nc1ncnc2ncccc12)P(=O)(O)O
pIC50 [1]: < 4.30

SMILES: CSc1nc2ncnc(NCC(P(=O)(O)O)P(=O)(O)O)c2cc1-c1ccccc1
pIC50 [2]: 5.28
pIC50 [1]: 5.96
Ratio IC50 [3]: 0.4
Ratio IC50 [4]: 3.4
inhibition [5]: 75%
pIC50 [6]: 6.22
inhibition [7]: inactive

SMILES: CSc1nc2ncnc(NC(P(=O)(O)O)P(=O)(O)O)c2cc1-c1ccc(OC(C)C)cc1
pIC50 [2]: 5.74
pIC50 [1]: 5.74
Ratio IC50 [3]: 1.6
Ratio IC50 [4]: 2.1
inhibition [8]: < 10%
inhibition [9]: < 10%
pIC50 [6]: 5.85

SMILES: COc1cccc(-c2cc3c(NCC(P(=O)(O)O)P(=O)(O)O)ncnc3nc2SC)c1
pIC50 [2]: 5.48
pIC50 [1]: 5.62
Ratio IC50 [3]: 2.7
Ratio IC50 [4]: 2.1
inhibition [5]: 75%
pIC50 [6]: 5.38
inhibition [7]: inactive

SMILES: O=P(O)(O)C(CNc1ncnc2ncccc12)P(=O)(O)O
pIC50 [1]: < 4.30

Results, then the molecule that gave them:

pIC50 [1]: 4.98
SMILES: O=P(O)(O)C(Nc1ncnc2nc(-c3cccs3)ccc12)P(=O)(O)O

pIC50 [1]: 5.15
SMILES: CSc1nc2ncnc(NCC(P(=O)(O)O)P(=O)(O)O)c2cc1-c1ccc(OC(C)C)cc1

pIC50 [1]: 5.00
SMILES: CC(C)Oc1ccc(-c2cnc3ncnc(NC(P(=O)(O)O)P(=O)(O)O)c3c2)cc1

pIC50 [1]: 5.05
SMILES: O=P(O)(O)C(CNc1ncnc2ncc(-c3ccsc3)cc12)P(=O)(O)O

pIC50 [1]: 5.08
SMILES: CSc1nc2ncnc(NCC(P(=O)(O)O)P(=O)(O)O)c2cc1-c1ccsc1

pIC50 [1]: 5.82
SMILES: O=C(O)C(=NNc1ccc(Cl)cc1)C(=O)O

— ChEMBL document CHEMBL3351992, “Modular assembly of purine-like bisphosphonates as inhibitors of HIV-1 reverse transcriptase” (J Med Chem, 2014)
